ChEMBL document CHEMBL3098054, “The synthesis of novel taxoids for oral administration” (Bioorg Med Chem, 2014)

Legend:
[1] = Efflux ratio of apparent permeability from basolateral to apical side over apical to basolateral side in human Caco2 cells at 10 uM after 90 mins by LC-MS/MS analysis; assay type: ADME, cell-based, Caco-2; conditions: Caco-2
Procedure, shortened: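 Caco-2 cells cultured 21 days on 24-well inserts, TEER >250 Ω·cm². Monolayers pre-incubated in HBSS pH 7.4 at 37 °C. Compound added to the donor side at 10 µM, 37 °C, 5% CO₂, 90 min, in the A-to-B and B-to-A directions. Donor and receiver levels measured by LC-MS/MS. Papp calculated from receiver amount, membrane area 0.7 cm², time and initial donor concentration. Efflux ratio = B–A/A–B.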

[2] = Apparent permeability from basolateral to apical side in human Caco2 cells at 10 uM after 90 mins by LC-MS/MS analysis; assay type: ADME, cell-based, Caco-2; conditions: Caco-2
[3] = Apparent permeability from apical to basolateral side in human Caco2 cells at 10 uM after 90 mins by LC-MS/MS analysis; assay type: ADME, cell-based, Caco-2; conditions: Caco-2
MCF7 [4] = assay: Cytotoxicity against human MCF7 cells after 72 hrs by MTT assay; assay type: functional, cell-based; conditions: MCF7, 72 h
Procedure, shortened: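 MCF-7 cells exposed to compound for 72 h and read by MTT. At least six replicate wells per assay, run on three separate occasions. IC₅₀ given as mean with standard deviation.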

HL-60 = assay: Cytotoxicity against human HL60 cells at 1 uM after 72 hrs by MTT assay; assay type: functional; conditions: HL-60, 72 h, read-out: GI
Procedure, shortened: (§1)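 Cells plated at 2000–5000/well, attached overnight at 37 °C. DMSO stocks (100 mM) serially diluted in medium to a final 1 µM, tested in duplicate wells. Exposure 72 h at 37 °C, 5% CO₂. MTT (5 mg/mL, 10 µL) added for 4 h. Lysis in 10% SDS / 5% isopropanol / 0.012 N HCl, then OD read at 580–680 nm.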

DU-145 = assay: Cytotoxicity against human DU145 cells at 1 uM after 72 hrs by MTT assay; assay type: functional; conditions: DU-145, 72 h, read-out: GI; procedure, shortened: as §1
HT-29 = assay: Cytotoxicity against human HT-29 cells at 1 uM after 72 hrs by MTT assay; assay type: functional; conditions: HT-29, 72 h, read-out: GI; procedure, shortened: as §1
A-375 = assay: Cytotoxicity against human A375 cells at 1 uM after 72 hrs by MTT assay; assay type: functional; conditions: A-375, 72 h, read-out: GI
Procedure, shortened: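 Cells plated at 2000–5000/well, attached overnight at 37 °C. DMSO stocks (100 mM) serially diluted in medium to a final 1 µM, tested in duplicate wells. MTT (5 mg/mL, 10 µL) added for 4 h. Lysis in 10% SDS / 5% isopropanol / 0.012 N HCl, then OD read at 580–680 nm.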

MCF7 [5] = assay: Cytotoxicity against human MCF7 cells at 1 uM after 72 hrs by MTT assay; assay type: functional; conditions: MCF7, 72 h, read-out: GI; procedure, shortened: as §1
NCI-H460 = assay: Cytotoxicity against human NCI-H460 cells at 1 uM after 72 hrs by MTT assay; assay type: functional; conditions: NCI-H460, 72 h, read-out: GI; procedure, shortened: as §1
HeLa = assay: Cytotoxicity against human HeLa cells at 1 uM after 72 hrs by MTT assay; assay type: functional; conditions: read-out: GI; procedure, shortened: as §1
A2780 = assay: Cytotoxicity against human A2780 cells at 1 uM after 72 hrs by MTT assay; assay type: functional; conditions: A2780, 72 h, read-out: GI; procedure, shortened: as §1

Row | Compound | efflux ratio at 1.5 h, 10 µM [1] | Papp B→A at 1.5 h, 10 µM [2] [×10⁻⁶ cm/s] | Papp A→B at 1.5 h, 10 µM [3] [×10⁻⁶ cm/s] | IC50 (MCF7 [4]) [nM] | inhibition of growth at 1 µM (HL-60) [%] | inhibition of growth at 1 µM (DU-145) [%] | inhibition of growth at 1 µM (HT-29) [%] | inhibition of growth at 1 µM (A-375) [%] | inhibition of growth at 1 µM (MCF7 [5]) [%] | inhibition of growth at 1 µM (NCI-H460) [%] | inhibition of growth at 1 µM (HeLa) [%] | inhibition of growth at 1 µM (A2780) [%]
1 | COC(=O)O[C@H]1C(=O)[C@]2(C)[C@@H](OC)C[C@H]3OC[C@@]3(OC(C)=O)[C@H]2[C@H](OC(=O)c2ccccc2)[C@]2(O)C[C@H](OC(=O)[C@H](O)[C@@H](NC(=O)OC(C)(C)C)c3ccccc3)C(C)=C1C2(C)C | 4.22 | 29.2 | 6.91 | 1.4 | 97.4 | 83.3 | 87.3 | 103 | 95.3 | 80.4 | 99.5 | 94.1
2 | CO[C@H]1C[C@H]2OC[C@@]2(OC(C)=O)[C@H]2[C@H](OC(=O)c3ccccc3)[C@]3(O)C[C@H](OC(=O)[C@H](O)[C@@H](NC(=O)OC(C)(C)C)c4ccccc4)C(C)=C([C@@H](OC(=O)N(C)C)C(=O)[C@]12C)C3(C)C | 4.08 | 33.1 | 8.11 | 1.58 | 97.2 | 84.8 | 87.9 | 87.7 | 93.5 | 83.3 | 99.8 | 94.8
3 | CO[C@H]1C(=O)[C@]2(C)[C@@H](OC)C[C@H]3OC[C@@]3(OC(C)=O)[C@H]2[C@H](OC(=O)c2ccccc2)[C@]23OC(=O)O[C@H]2[C@H](OC(=O)[C@H](O)[C@@H](NC(=O)OC(C)(C)C)c2ccccc2)C(C)=C1C3(C)C | 6.42 | 18.2 | 2.83 | 2.1 | 95.9 | 84.7 | 89 | 89.8 | 93.5 | 82.2 | 98.2 | 94.7
4 | CO[C@H]1C[C@H]2OC[C@@]2(OC(C)=O)[C@H]2[C@H](OC(=O)c3ccccc3)[C@]3(O)C[C@H](OC(=O)[C@H](O)[C@H](CC(C)C)NC(=O)OC(C)(C)C)C(C)=C([C@@H](OC(=O)N(C)C)C(=O)[C@]12C)C3(C)C | – | 32.6 | 8.17 | 1.7 | – | – | – | 89 | – | – | 101 | –
5 | COC(=O)O[C@H]1C[C@H]2OC[C@@]2(OC(C)=O)[C@H]2[C@H](OC(=O)c3ccccc3)[C@]34OC(=O)O[C@H]3[C@H](OC(=O)[C@H](O)[C@H](CC(C)C)NC(=O)OC(C)(C)C)C(C)=C([C@@H](OC)C(=O)[C@]12C)C4(C)C | 7.81 | 7.16 | 0.92 | 2.94 | – | – | – | – | – | – | – | –
6 | CO[C@H]1C(=O)[C@]2(C)[C@@H](OC)C[C@H]3OC[C@@]3(OC(C)=O)[C@H]2[C@H](OC(=O)c2ccccc2)[C@]23OC(=O)O[C@H]2[C@H](OC(=O)[C@H](O)[C@@H](NC(=O)c2ccccc2)c2ccccc2)C(C)=C1C3(C)C | – | – | 1.48 | 6.93 | 96.6 | 87.8 | 89.4 | 90.8 | 96 | 87.9 | 101 | 96.7
7 | COC(=O)O[C@H]1C[C@H]2OC[C@@]2(OC(C)=O)[C@H]2[C@H](OC(=O)c3ccccc3)[C@]3(O)C[C@H](OC(=O)[C@H](O)[C@H](CC(C)C)NC(=O)OC(C)(C)C)C(C)=C([C@@H](OC)C(=O)[C@]12C)C3(C)C | – | 36.4 | 7.16 | 2.81 | – | – | – | – | – | – | 100 | –
8 | CO[C@H]1C(=O)[C@]2(C)[C@@H](OC(=O)N(C)C)C[C@H]3OC[C@@]3(OC(C)=O)[C@H]2[C@H](OC(=O)c2ccccc2)[C@]23OC(=O)O[C@H]2[C@H](OC(=O)[C@H](O)[C@H](CC(C)C)NC(=O)OC(C)(C)C)C(C)=C1C3(C)C | 2.39 | 5.74 | 2.4 | 21.2 | – | – | – | – | – | – | – | –
9 | CO[C@H]1C(=O)[C@@]2(C)[C@H]([C@H](OC(=O)c3ccccc3)[C@]34OC(=O)O[C@H]3[C@H](OC(=O)[C@H](O)[C@@H](NC(=O)OC(C)(C)C)c3ccccc3)C(C)=C1C4(C)C)[C@]1(OC(C)=O)CO[C@@H]1C[C@@H]2O | 51 | 44.7 | 0.88 | – | 97.5 | 86.8 | 86.6 | 92.5 | 87.1 | 82.7 | 100 | 95
10 | CC(=O)O[C@H]1C(=O)[C@@]2(C)[C@H]([C@H](OC(=O)c3ccccc3)[C@]34OC(=O)O[C@H]3[C@H](OC(=O)[C@H](O)[C@H](CC(C)C)NC(=O)OC(C)(C)C)C(C)=C1C4(C)C)[C@]1(OC(C)=O)CO[C@@H]1C[C@@H]2O [ORTATAXEL] | 6.84 | 19.2 | 2.8 | – | 96.5 | 90.6 | 87.7 | 96.7 | 88.7 | 85.5 | 99.5 | 96.4
11 | CO[C@H]1C(=O)[C@]2(C)[C@@H](OC(=O)N(C)C)C[C@H]3OC[C@@]3(OC(C)=O)[C@H]2[C@H](OC(=O)c2ccccc2)[C@]23OC(=O)O[C@H]2[C@H](OC(=O)[C@H](O)[C@@H](NC(=O)OC(C)(C)C)c2ccccc2)C(C)=C1C3(C)C | – | – | < 1.67 | 15.4 | 97.5 | 90.7 | 87.4 | 93.1 | 84.7 | 86.2 | 100 | 95.9
12 | CO[C@H]1C(=O)[C@]2(C)CC[C@H]3OC[C@@]3(OC(C)=O)[C@H]2[C@H](OC(=O)c2ccccc2)[C@]2(O)C[C@H](OC(=O)[C@H](O)[C@H](CC(C)C)NC(=O)OC(C)(C)C)C(C)=C1C2(C)C | 5.12 | 38.6 | 7.17 | 3.06 | – | – | – | – | – | – | 99.3 | –
13 | COC(=O)O[C@H]1C(=O)[C@]2(C)[C@@H](OC)C[C@H]3OC[C@@]3(OC(C)=O)[C@H]2[C@H](OC(=O)c2ccccc2)[C@]2(O)C[C@H](OC(=O)[C@H](O)[C@H](CC(C)C)NC(=O)OC(C)(C)C)C(C)=C1C2(C)C | – | 33.3 | 8.87 | 2.9 | – | – | – | – | – | – | 99.7 | –
